In ChEMBL document CHEMBL4477200, “Design, Synthesis, and Preclinical Evaluation of 4-Substituted-5-methyl-furo[2,3-d]pyrimidines as Microtubule Targeting Agents That Are Effective against Multidrug Resistant Cancer Cells” (J Med Chem, 2016):
Active and inactive are the calls of the source. The calls are words filed in the database; no cut-off is given here.

Experiments:
[1] = test system: NCI/ADR-RES; assay: Cytotoxicity against human NCI-ADR-RES cells assessed as growth inhibition after 48 hrs by SRB assay; assay type: functional
[2] = test system: EKVX; assay: Cytotoxicity against human EKVX cells assessed as growth inhibition after 48 hrs by SRB assay; assay type: functional
[3] = test system: OVCAR-4; assay: Cytotoxicity against human OVCAR4 cells assessed as growth inhibition after 48 hrs by SRB assay; assay type: functional; settings: OVCAR-4, 48 h
[4] = test system: A498; assay: Cytotoxicity against human A498 cells assessed as growth inhibition after 48 hrs by SRB assay; assay type: functional; settings: A498, 48 h
[5] = test system: OVCAR-8; assay: Cytotoxicity against human OVCAR8 cells assessed as growth inhibition after 48 hrs by SRB assay; assay type: functional; settings: OVCAR-8, 48 h
[6] = test system: OVCAR-3; assay: Cytotoxicity against human OVCAR3 cells assessed as growth inhibition after 48 hrs by SRB assay; assay type: functional; settings: OVCAR-3, 48 h
[7] = test system: COLO 205; assay: Cytotoxicity against human COLO205 cells assessed as growth inhibition after 48 hrs by SRB assay; assay type: functional; settings: COLO 205, 48 h
[8] = test system: CAKI-1; assay: Cytotoxicity against human Caki1 cells assessed as growth inhibition after 48 hrs by SRB assay; assay type: functional; settings: CAKI-1, 48 h
[9] = target: T1, Tubulin (Bos taurus) (UniProt Q6B856+Q862L2+Q862F3); assay: Displacement of [3H]colchicine from tubulin in bovine brain homogenate at 1 uM incubated for 10 mins by DEAE-cellulose filter assay; assay type: tissue-based
[10] = test system: HOP-62; assay: Cytotoxicity against human HOP62 cells assessed as growth inhibition after 48 hrs by SRB assay; assay type: functional; settings: HOP-62, 48 h
[11] = test system: ACHN; assay: Cytotoxicity against human ACHN cells assessed as growth inhibition after 48 hrs by SRB assay; assay type: functional
[12] = test system: MOLT-4; assay: Cytotoxicity against human MOLT4 cells assessed as growth inhibition after 48 hrs by SRB assay; assay type: functional; settings: MOLT-4, 48 h
[13] = test system: KM12; assay: Cytotoxicity against human KM12 cells assessed as growth inhibition after 48 hrs by SRB assay; assay type: functional; settings: KM12, 48 h
[14] = test system: MDA-MB-435; assay: Cytotoxicity against human MDA-MB-435 cells assessed as growth inhibition after 48 hrs by SRB assay; assay type: functional, cell-based
[15] = test system: M14; assay: Cytotoxicity against human M14 cells assessed as growth inhibition after 48 hrs by SRB assay; assay type: functional; settings: M14, 48 h
[16] = target: Tubulin (Bos taurus, UniProt Q6B856+Q862L2+Q862F3); assay: Inhibition of tubulin assembly in bovine brain […] assessed as reduction in turbidity increase preincubated for 15 mins followed by GTP addition measured for 20 mins by spectrophotometric analysis
Procedure, shortened: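 Purified bovine brain tubulin, 1.0 mg/mL (10 µM), was preincubated 15 min at 30 °C in 0.8 M monosodium glutamate (pH 6.6) with compound and 4% DMSO. Mixtures were chilled and 0.4 mM GTP added. Turbidity was followed for 20 min at 30 °C. IC50 is the concentration halving the turbidity increase, interpolated between tested concentrations.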

[17] = test system: PC-3; assay: Cytotoxicity against human PC3 cells assessed as growth inhibition after 48 hrs by SRB assay; assay type: functional; settings: PC-3, 48 h
[18] = test system: NCI-H322M; assay: Cytotoxicity against human NCI-H322M cells assessed as growth inhibition after 48 hrs by SRB assay; assay type: functional
[19] = target: Tubulin (Homo sapiens) (UniProt P68371+Q9H4B7+P0DPH7+P68366+Q13509+Q71U36+P04350+Q3ZCM7+P07437+P68363+Q9BQE3+Q6PEY2+Q13885+Q9BVA1+Q9BUF5); assay: Induction of microtubule disruption in human HeLa cells assessed as multipolarization of spindle at 5 times IC50 incubated for 18 hrs by indirect immunofluorescence analysis relative to vehicle-treated control; assay type: cell-based
Procedure, shortened: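 Mitotic spindles and microtubules were imaged by indirect immunofluorescence with a β-tubulin antibody and compared with vehicle-treated cells.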

[20] = target: T1, Tubulin (Bos taurus); assay: Inhibition of [3H]colchicine binding to tubulin in bovine brain homogenate at 5 uM incubated for 10 mins by DEAE-cellulose filter assay; assay type: tissue-based
[21] = test system: HCT-116; assay: Cytotoxicity against human HCT116 cells assessed as growth inhibition after 48 hrs by SRB assay; assay type: functional; settings: HCT-116, 48 h
[22] = test system: SF-539; assay: Cytotoxicity against human SF539 cells assessed as growth inhibition after 48 hrs by SRB assay; assay type: functional; settings: SF-539, 48 h
[23] = test system: HOP-92; assay: Cytotoxicity against human HOP92 cells assessed as growth inhibition after 48 hrs by SRB assay; assay type: functional; settings: HOP-92, 48 h
[24] = test system: SNB-19; assay: Cytotoxicity against human SNB19 cells assessed as growth inhibition after 48 hrs by SRB assay; assay type: functional; settings: SNB-19, 48 h
[25] = test system: HeLa; assay: Antiproliferative activity against human HeLa cells after 48 hrs by SRB assay; assay type: functional, cell-based
Procedure, shortened: (§1)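 SRB assay; IC50 is the mean of three independent experiments, each run in triplicate. Cells were kept at 37 °C under 5% CO2. HeLa and SK-OV-3 lines (parental and MDR1-M6/6) were grown in Basal Medium Eagle with 10% FBS, 1% GlutaMAX and 50 µg/mL gentamycin. HeLa WTβIII was grown in DMEM with 10% FBS.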

[26] = test system: SR; assay: Cytotoxicity against human SR cells assessed as growth inhibition after 48 hrs by SRB assay; assay type: functional
[27] = test system: SNB-75; assay: Cytotoxicity against human SNB75 cells assessed as growth inhibition after 48 hrs by SRB assay; assay type: functional; settings: SNB-75, 48 h
[28] = test system: A549; assay: Cytotoxicity against human A549 cells assessed as growth inhibition after 48 hrs by SRB assay; assay type: functional; settings: A549, 48 h
[29] = test system: HeLa; assay: Antiproliferative activity against multidrug resistant human HeLa cells expressing wild type beta3 tubulin after 48 hrs by SRB assay; assay type: functional, cell-based; procedure, shortened: as §1
[30] = test system: UO-31; assay: Cytotoxicity against human UO31 cells assessed as growth inhibition after 48 hrs by SRB assay; assay type: functional; settings: UO-31, 48 h
[31] = test system: DU-145; assay: Cytotoxicity against human DU145 cells assessed as growth inhibition after 48 hrs by SRB assay; assay type: functional; settings: DU-145, 48 h
[32] = test system: CCRF-CEM; assay: Cytotoxicity against human CCRF-CEM cells assessed as growth inhibition after 48 hrs by SRB assay; assay type: functional
[33] = test system: SF-268; assay: Cytotoxicity against human SF268 cells assessed as growth inhibition after 48 hrs by SRB assay; assay type: functional; settings: SF-268, 48 h
[34] = test system: SK-OV-3; assay: Relative ratio of IC50 for human SKOV3 cells expressing MDR1-M6/6 to IC50 for human SKOV3 cells; assay type: functional
Procedure, shortened: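 Rr is the IC50 in Pgp-expressing SK-OV-3 MDR1-M6/6 cells divided by the IC50 in parental SK-OV-3 cells. Both IC50s come from the SRB assay, averaging three independent experiments run in triplicate.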

[35] = test system: 786-0; assay: Cytotoxicity against human 786-0 cells assessed as growth inhibition after 48 hrs by SRB assay; assay type: functional; settings: 786-0, 48 h
[36] = test system: RPMI-8226; assay: Cytotoxicity against human RPMI8226 cells assessed as growth inhibition after 48 hrs by SRB assay; assay type: functional; settings: RPMI-8226, 48 h
[37] = test system: HCC 2998; assay: Cytotoxicity against human HCC2998 cells assessed as growth inhibition after 48 hrs by SRB assay; assay type: functional; settings: HCC 2998, 48 h
[38] = test system: Malme-3M; assay: Cytotoxicity against human MALME-3M cells assessed as growth inhibition after 48 hrs by SRB assay; assay type: functional

Structure (SMILES): COc1ccc(N(C)c2ncnc3occ(C)c23)cc1
- GI50 [1]: < 10 nM
- GI50 [2]: < 10 nM
- GI50 [3]: < 10 nM
- GI50 [4]: < 10 nM
- GI50 [5]: < 10 nM
- GI50 [6]: < 10 nM
- GI50 [7]: < 10 nM
- GI50 [8]: < 10 nM
- inhibition [9]: 71%
- GI50 [10]: 18.4 nM
- GI50 [11]: 22.5 nM
- GI50 [12]: < 10 nM
- GI50 [13]: < 10 nM
- GI50 [14]: <10 nM
- GI50 [15]: < 10 nM
- IC50 [16]: 3300 nM
- GI50 [17]: < 10 nM
- GI50 [18]: > 100000 nM
- Activity [19]: Active
- inhibition [20]: 96%
- GI50 [21]: < 10 nM
- GI50 [22]: < 10 nM
- GI50 [23]: 62.5 nM
- GI50 [24]: < 10 nM
- IC50 [25]: 9.5 nM
- GI50 [26]: < 10 nM
- GI50 [27]: < 10 nM
- GI50 [28]: < 10 nM
- IC50 [29]: 8.1 nM
- GI50 [30]: < 10 nM
- GI50 [31]: < 10 nM
- GI50 [32]: < 10 nM
- GI50 [33]: 10.1 nM
- Ratio IC50 [34]: 1.1
- GI50 [35]: < 10 nM
- GI50 [36]: < 10 nM
- GI50 [37]: < 10 nM
- GI50 [38]: 38.7 nM
